Test [1] deals with TET2. Briefly: Total TET activity. The class given is cell-based, human. To be noted: inhibitor 10 nM for 1 hr prior to FLT3L stimulation for 30 minutes; CD34+ stem/early progenitors; three biological replicates. The method, boiled down:
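Healthy-donor CD34+ cells, CliniMACS-purified, cultured 4 days in IMDM, 20% human serum, TPO/FLT3L/IL-3/IL-6 (20 ng/mL each), SCF 100 ng/mL. Cytokine-washed, held 4 hrs in IMDM/1% BSA, inhibitor 1 hr, then FLT3L (100 ng/ml) 30 min. Nuclear lysates (Bradford-normalised) on 5-mC-coated wells, 5-hmC detected fluorometrically. Standard curve 0–2 ng, ng/min/mg. Unstimulated and stimulated controls; mean ± SEM, three biological replicates.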

In test [2] the test system is TET2. Briefly: TET2 activity and 5-hmC levels upon TPO or G-CSF stimulation. The class given is cell-based. To be noted: Fig. S1A-D. In short, it runs like this:
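Total TET activity was measured in nuclear lysates, with protein quantified by Bradford assay, using a fluorescence ELISA in which plate-coated 5-mC substrate is converted to 5-hmC and detected with an anti-5-hmC antibody. 5-hmC content was measured on 200 ng DNA per assay and expressed as a percentage of total DNA.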

As for `CC(C)(C)c1cc(NC(=O)Nc2ccc(-c3cn4c(n3)sc3cc(OCCN5CCOCC5)ccc34)cc2)no1` [AC2220], the “Effect on FLT3L-stimulated TET2 activity” value in the test on TET2 [1] is reported as “Inhibition of TET2 activity”.

Consider `CNC(=O)c1cc(Oc2ccc(NC(=O)Nc3ccc(Cl)c(C(F)(F)F)c3)cc2)ccn1` [Sorafenib], for which the “Effect on FLT3L-stimulated TET2 activity” value with TET2 [1] is “Inhibition of TET2 activity”.

With TPO: cytokine thrombopoietin, in the test with TET2 [2], the “5hm-C levels upon cytokine stimulation” value is recorded as “increased” and the “TET2 activity upon cytokine stimulation” value is on record as “increased”.

B1: G-CSF: cytokine granulocyte colony stimulation factor (protein, UniProt P09919 31-207, looked up)
Granulocyte …: TPLGPASSLPQSFLLKCLEQVRKIQGDGAALQEKLVSECATYKLCHPEELVLLGHSLGIPWAPLSSCPSQALQLAGCLSQLHSGLFLYQGLLQALEGISPELGPTLDTLQLDVADFATTIWQQMEELGMAPALQPTQGAMPAFASAFQRRAGGVLVASHLQSFLEVSYRVLRHLAQP
For the molecule B1, in the test with TET2 [2], the “5hm-C levels upon cytokine stimulation” value is “increased” and the “TET2 activity upon cytokine stimulation” value is recorded as “increased”.

The record behind these values is PMC6697164 (Cancer discovery, 2019).
